Measurements as given in PMC4987129 (Leukemia, 2015).
Each block holds one compound with its values, some of them ahead of it.

Legend:
RV-1 = assay: Anti-proliferation assay; assay type: cell-based
In short: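 RV-1 cells grown in DMEM with 10% FBS and 1% penicillin-streptomycin, seeded at 2500–3000/well for 12 h, then exposed to test compound at various concentrations for 72 h. Viability read by CellTiter-Glo luminescence and normalized to DMSO controls. Values are the mean of three independent measurements, with standard error <20%, and GI50 was derived by curve fitting.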

HeLa = assay: Anti-proliferation assay; assay type: cell-based
MEC-1 = assay: Anti-proliferation assay; assay type: cell-based; settings: MEC-1, CLL; 72 hours
MEC-2 = assay: Anti-proliferation assay; assay type: cell-based; settings: MEC-2, CLL; 72 hours
REC-1 = assay: Anti-proliferation assay; assay type: cell-based; settings: REC-1, MCL; 72 hours
DU-145 = assay: Anti-proliferation assay; assay type: cell-based
Ramos cells = assay: Signaling pathway effect examination; assay type: cell-based
In short: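 Ramos cells in RPMI with 10% FBS were treated with serially diluted test compound for 4 h. Cells were then harvested and lysed, and phosphorylation in the lysates was assessed by western blotting.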

U2932 = assay: Anti-proliferation assay; assay type: cell-based
Hs 505.T = assay: Anti-proliferation assay; assay type: cell-based; settings: CLL, 72 hours
NB4 = assay: Anti-proliferation assay; assay type: cell-based, human; settings: NB4, AML; 72 hours
Ramos = assay: Anti-proliferation assay; assay type: cell-based; settings: B-lymphoma, 72 hours
HEL = assay: Anti-proliferation assay; assay type: cell-based
SKM-1 = assay: Anti-proliferation assay; assay type: cell-based, human; settings: SKM-1, AML; 72 hours
U937 = assay: Anti-proliferation assay; assay type: cell-based; settings: U937, AML; 72 hours
K562 = assay: Anti-proliferation assay; assay type: cell-based
TMD8 = assay: Anti-proliferation assay; assay type: cell-based
HCT-116 = assay: Anti-proliferation assay; assay type: cell-based
NALM6 = assay: Anti-proliferation assay; assay type: cell-based, human; settings: NALM6, ALL; 72 hours
OCI-AML3 = assay: Anti-proliferation assay; assay type: cell-based, human
NOMO-1 = assay: Anti-proliferation assay; assay type: cell-based, human
cancer cell lines = assay: Anti-proliferation, comparison of BMX-IN-1 with QL-X-138; assay type: cell-based; settings: Supplemental Table 3
mTOR = settings: read-out: IC50, mTOR; biochemical; cited from earlier work
MNK1 = MNK1 (Homo sapiens, UniProt Q9BUB5); settings: cited from earlier work
BTK = BTK (Homo sapiens, UniProt Q06187); settings: cited from earlier work
Chain of BTK (Q06187 whole entry): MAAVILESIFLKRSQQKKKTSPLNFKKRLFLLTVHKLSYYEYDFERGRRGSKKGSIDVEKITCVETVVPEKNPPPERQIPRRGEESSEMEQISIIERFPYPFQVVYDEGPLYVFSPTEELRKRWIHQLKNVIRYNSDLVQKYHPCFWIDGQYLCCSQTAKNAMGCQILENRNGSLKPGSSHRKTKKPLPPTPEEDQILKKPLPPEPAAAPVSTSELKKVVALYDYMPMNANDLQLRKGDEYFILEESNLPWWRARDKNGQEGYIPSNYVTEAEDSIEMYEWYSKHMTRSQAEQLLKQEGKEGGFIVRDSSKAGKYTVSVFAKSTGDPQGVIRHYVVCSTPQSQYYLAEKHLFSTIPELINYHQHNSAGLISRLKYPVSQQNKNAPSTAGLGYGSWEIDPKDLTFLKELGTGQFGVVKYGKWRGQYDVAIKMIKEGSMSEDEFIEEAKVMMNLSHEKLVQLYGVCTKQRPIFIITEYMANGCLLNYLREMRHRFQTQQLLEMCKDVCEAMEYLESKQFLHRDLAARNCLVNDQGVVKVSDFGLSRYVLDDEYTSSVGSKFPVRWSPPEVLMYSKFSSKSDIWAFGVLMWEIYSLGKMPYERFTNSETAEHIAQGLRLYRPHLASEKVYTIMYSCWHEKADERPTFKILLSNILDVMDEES

Chain of MNK1 (Q9BUB5 1-424 isoform Q9BUB5-2): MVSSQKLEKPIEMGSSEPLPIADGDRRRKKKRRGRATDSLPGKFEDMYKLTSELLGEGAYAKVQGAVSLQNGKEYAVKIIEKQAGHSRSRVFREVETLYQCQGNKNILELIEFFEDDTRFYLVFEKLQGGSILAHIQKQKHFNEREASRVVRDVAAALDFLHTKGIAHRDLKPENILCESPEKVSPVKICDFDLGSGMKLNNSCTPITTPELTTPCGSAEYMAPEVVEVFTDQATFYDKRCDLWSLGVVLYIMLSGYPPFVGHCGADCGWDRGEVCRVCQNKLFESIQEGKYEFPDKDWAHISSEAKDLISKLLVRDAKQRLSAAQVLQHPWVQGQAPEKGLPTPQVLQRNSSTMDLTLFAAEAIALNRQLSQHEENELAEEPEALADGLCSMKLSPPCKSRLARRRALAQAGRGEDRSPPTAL

GI50 (HeLa; Cervical, 72 hours): > 10 µM
GI50 (DU-145; DU-145, Prostate, 72 hours): > 10 µM
GI50 (Ramos): > 10 µM
GI50 (SKM-1): > 10 µM
GI50 (U937): 3.9 µM
GI50 (K562; K562, CML, 72 hours): > 10 µM
GI50 (HCT-116; HCT-116, Colon, 72 hours): > 10 µM
GI50 (OCI-AML3; OCI-AML3, AML, 72 hours): > 10 µM
SMILES: CC(=O)C1=C(O)C=C2Oc3c(C(N)=O)c(O)cc(O)c3[C@]2(C)C1=O [Cercosporamide]
GI50 (RV-1; RV-1, Prostate, 72 hours): > 10 µM
GI50 (MEC-1): > 10 µM
GI50 (MEC-2): > 10 µM
GI50 (REC-1): > 10 µM
effect on MNK phosphorylation (Ramos cells; 4 hours): did not affect
effect on phosphorylation of eIF4E S209 (Ramos cells; at a concentration of 1 μM): suppressed
GI50 (U2932; U2932, DLBCL, 72 hours): > 10 µM
GI50 (Hs 505.T): > 10 µM
GI50 (NB4): > 10 µM
GI50 (HEL; AML, 72 hours): > 10 µM
GI50 (TMD8; TMD8, DLBCL, 72 hours): > 10 µM
GI50 (NALM6): > 10 µM
GI50 (NOMO-1; NOMO-1, AML, 72 hours): > 10 µM

SMILES: C=CC(=O)Nc1cc(-n2c(=O)ccc3cnc4ccc(-c5ccc(NS(C)(=O)=O)cc5)cc4c32)ccc1C [BMX-IN-1]
anti-proliferation activity in comparison to QL-X-138 (cancer cell lines): weaker anti-proliferation activity

GI50 (HeLa; Homo sapiens, 72 h): > 10 µM
GI50 (DU-145; Homo sapiens, DU-145, 72 h): > 10 µM
GI50 (K562; Homo sapiens, K562, 72 h): > 10 µM
GI50 (HCT-116; Homo sapiens, HCT-116, 72 h): > 10 µM
GI50 (OCI-AML3; Homo sapiens, OCI-AML-3, 72 h): > 10 µM
SMILES: C=CC(=O)N1CCC[C@@H](n2nc(-c3ccc(Oc4ccccc4)cc3)c3c(N)ncnc32)C1 [PCI-32765]
GI50 (RV-1; RV-1, 72 h): > 10 µM
effect on MNK phosphorylation (Ramos cells; 4 hours): did not affect
effect on phosphorylation of PLCγ2 Y1217 (Ramos cells; 4 hours): strongly blocked
GI50 (U2932; Homo sapiens, U2932, 72 h): > 10 µM
GI50 (HEL; Homo sapiens, 72 h): 4 µM
GI50 (TMD8; Homo sapiens, TMD8, 72 h): 0.002 µM
GI50 (NOMO-1; Homo sapiens, NOMO-1, 72 h): > 10 µM

SMILES: Nc1ccc(-c2ccc3ncc4ccc(=O)n(-c5cccc(C(F)(F)F)c5)c4c3c2)cn1 [Torin2, 9-(6-aminopyridin-3-yl)-1-(3-(trifluoromethyl)phenyl)benzo[h][1,6]naphthyridin-2(1H)-one]
IC50 (mTOR): 0.00025 µM
activity against MNK1 (MNK1): no apparent activity
activity against BTK (BTK): no apparent activity
